Measured values reported in ChEMBL document CHEMBL1629527, “In vitro antifungal activities of bis(alkylpyridinium)alkane compounds against pathogenic yeasts and molds” (Antimicrob Agents Chemother, 2010).
Converted amounts (≈) assume the structure as drawn.

Experiments:
[1] = Antifungal activity against Exophiala jeanselmei 03-200268 after 48 to 72 hrs; format: functional
Summary of the method: (§1)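 CLSI M38-A2 broth microdilution for molds in RPMI 1640 with L-glutamine and no bicarbonate, buffered with 0.165 M MOPS to pH 7.0. Compounds were dissolved in water and tested at 0.175–87.5 μM final, 35°C, up to 7 days. MIC was read visually as 100% inhibition versus growth control. For MFC, clear wells were plated on SDA and the lowest concentration with no colonies taken. Each isolate was run in duplicate, two independent experiments.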

Exophiala spinifera [2] = assay: Antifungal activity against Exophiala spinifera 03-200803 after 48 to 72 hrs; format: functional; summary of the method: as §1
Rhizopus arrhizus [3] = assay: Antifungal activity against Rhizopus oryzae 05-203111 after 48 to 72 hrs; format: functional
Summary of the method: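 After the broth microdilution MIC read, suspension from every well without visible growth was plated onto Sabouraud dextrose agar and incubated at 35°C, up to 7 days for molds. MFC was taken as the lowest drug concentration with no colonies.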

Aspergillus terreus [4] = assay: Antifungal activity against Aspergillus terreus 05-202844 after 48 to 72 hrs; format: functional
Summary of the method: (§2)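 MFC: after the MIC read, 30-μl aliquots from each well without visible growth were plated onto Sabouraud dextrose agar and incubated at 35°C. Reading was at 48–72 h for yeasts and up to 7 days for molds. MFC was the lowest concentration with no colonies.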

Lomentospora prolificans [5] = assay: Antifungal activity against Scedosporium prolificans 05-203060 after 48 to 72 hrs; format: functional; summary of the method: as §1
Exophiala spinifera [6] = assay: Antifungal activity against Exophiala spinifera 03-200803 after 24 to 72 hrs by broth microdilution method; format: functional
Summary of the method: (§3)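 Mold isolates subcultured on potato dextrose agar, then tested by CLSI M38-A2 broth microdilution in RPMI 1640 (L-glutamine, no bicarbonate) buffered to pH 7.0 with 0.165 M MOPS. Compounds were dissolved in water and tested at a final 0.175–87.5 μM. Plates were incubated at 35°C. MIC was read visually as the lowest concentration giving 100% inhibition versus the growth control. Each isolate was run in duplicate in two independent experiments.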

Fusarium solani = assay: Antifungal activity against Fusarium solani 04-203102 after 24 to 72 hrs by broth microdilution method; format: functional; summary of the method: as §3
[7] = Antifungal activity against Paecilomyces lilacinus 05-200601 after 24 to 72 hrs by broth microdilution method; format: functional; conditions: Purpureocillium lilacinum; summary of the method: as §3
Rhizopus arrhizus [8] = assay: Antifungal activity against Rhizopus oryzae 05-203111 after 24 to 72 hrs by broth microdilution method; format: functional; summary of the method: as §3
Candida parapsilosis [9] = assay: Antifungal activity against Candida parapsilosis ATCC 22019 after 48 to 72 hrs; format: functional; conditions: Lodderomyces parapsilosis; summary of the method: as §2
Aspergillus fumigatus [10] = assay: Antifungal activity against Aspergillus fumigatus 05-203114 after 24 to 72 hrs by broth microdilution method; format: functional
Summary of the method: (§4)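 Broth microdilution MIC per CLSI M27-A3 (yeasts) or M38-A2 (molds). RPMI 1640 with L-glutamine, without bicarbonate, buffered to pH 7.0 with 0.165 M MOPS. Final test range for the compounds was 0.175–87.5 μM. Incubation at 35°C with visual reading at 24–72 h. MIC was the lowest concentration giving 100% inhibition versus the growth control (azoles 50% or 100%, by organism). Each isolate was run in duplicate in two independent experiments.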

Aspergillus flavus [11] = assay: Antifungal activity against Aspergillus flavus ATCC 204304 after 24 to 72 hrs by broth microdilution method; format: functional; summary of the method: as §4
Aspergillus flavus [12] = assay: Antifungal activity against Aspergillus flavus 05-203758 after 24 to 72 hrs by broth microdilution method; format: functional; summary of the method: as §4
Aspergillus terreus [13] = assay: Antifungal activity against Aspergillus terreus 05-202844 after 24 to 72 hrs by broth microdilution method; format: functional; summary of the method: as §4
Lomentospora prolificans [14] = assay: Antifungal activity against Scedosporium prolificans 05-203060 after 24 to 72 hrs by broth microdilution method; format: functional; summary of the method: as §3
Scedosporium apiospermum = assay: Antifungal activity against Scedosporium apiospermum 05-203100 after 24 to 72 hrs by broth microdilution method; format: functional; summary of the method: as §3
[15] = test system: Cunninghamella bertholletiae; assay: Antifungal activity against Cunninghamella bertholletiae 99-12187 after 24 to 72 hrs by broth microdilution method; format: functional; summary of the method: as §4
Lichtheimia corymbifera = assay: Antifungal activity against Absidia corymbifera 04-200170 after 24 to 72 hrs by broth microdilution method; format: functional; summary of the method: as §4
Aspergillus fumigatus [16] = assay: Antifungal activity against Aspergillus fumigatus ATCC 204305 after 24 to 72 hrs by broth microdilution method; format: functional; summary of the method: as §4
[17] = test system: Cryptococcus gattii species complex; assay: Antifungal activity against Cryptococcus gattii 05-200122 after 24 to 72 hrs by broth microdilution method; format: functional, Cryptococcus bacillisporus; summary of the method: as §4
Cryptococcus neoformans [18] = assay: Antifungal activity against Cryptococcus neoformans 05-202523 after 24 to 72 hrs by broth microdilution method; format: functional; summary of the method: as §4
Cryptococcus neoformans [19] = assay: Antifungal activity against Cryptococcus neoformans ATCC 90112 after 24 to 72 hrs by broth microdilution method; format: functional; summary of the method: as §4
Candida tropicalis [20] = assay: Antifungal activity against Candida tropicalis 04-202361 after 24 to 72 hrs by broth microdilution method; format: functional; summary of the method: as §4
Nakaseomyces glabratus [21] = assay: Antifungal activity against Candida glabrata 04-202345 after 24 to 72 hrs by broth microdilution method; format: functional; summary of the method: as §4
Candida parapsilosis [22] = assay: Antifungal activity against Candida parapsilosis 04-202398 after 24 to 72 hrs by broth microdilution method; format: functional; conditions: Lodderomyces parapsilosis; summary of the method: as §4
Pichia kudriavzevii [23] = assay: Antifungal activity against Candida krusei ATCC 9258 after 24 to 72 hrs by broth microdilution method; format: functional; summary of the method: as §4
Pichia kudriavzevii [24] = assay: Antifungal activity against Candida krusei 04-202328 after 24 to 72 hrs by broth microdilution method; format: functional; summary of the method: as §4
Candida parapsilosis [25] = assay: Antifungal activity against Candida parapsilosis ATCC 22019 after 24 to 72 hrs by broth microdilution method; format: functional; conditions: Lodderomyces parapsilosis; summary of the method: as §4
Pichia kudriavzevii [26] = assay: Antifungal activity against Candida krusei ATCC 6258 after 24 to 72 hrs by broth microdilution method; format: functional; summary of the method: as §4
Candida albicans [27] = assay: Antifungal activity against Candida albicans ATCC 10231 after 24 to 72 hrs by broth microdilution method; format: functional; summary of the method: as §4
Candida albicans [28] = assay: Antifungal activity against Candida albicans ATCC 90028 after 24 to 72 hrs by broth microdilution method; format: functional; summary of the method: as §4
[29] = Antifungal activity against Exophiala jeanselmei 03-200268 after 24 to 72 hrs by broth microdilution method; format: functional; summary of the method: as §4
Cryptococcus neoformans [30] = assay: Antifungal activity against Cryptococcus neoformans after 24 to 72 hrs by broth microdilution method; format: functional; summary of the method: as §4
[31] = test system: Cryptococcus gattii species complex; assay: Antifungal activity against Cryptococcus gattii after 24 to 72 hrs by broth microdilution method; format: functional, Cryptococcus bacillisporus; summary of the method: as §4
Candida albicans [32] = assay: Antifungal activity against Candida albicans after 24 to 72 hrs by broth microdilution method; format: functional
Summary of the method: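 CLSI M27-A3 broth microdilution for yeasts in RPMI 1640 with L-glutamine and no bicarbonate, buffered with 0.165 M MOPS to pH 7.0. Compounds were dissolved in water and tested at 0.175–87.5 μM final, 35°C. MIC was read visually at 24–72 h as 100% inhibition versus growth control. For MFC, 30 μl from clear wells went onto SDA at 35°C for 48–72 h, reading the lowest concentration without colonies. Duplicates, two independent runs.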

Candida tropicalis [33] = assay: Antifungal activity against Candida tropicalis after 24 to 72 hrs by broth microdilution method; format: functional; summary of the method: as §4
Nakaseomyces glabratus [34] = assay: Antifungal activity against Candida glabrata after 24 to 72 hrs by broth microdilution method; format: functional; summary of the method: as §4
Candida parapsilosis [35] = assay: Antifungal activity against Candida parapsilosis after 24 to 72 hrs by broth microdilution method; format: functional; conditions: Lodderomyces parapsilosis; summary of the method: as §4
Pichia kudriavzevii [36] = assay: Antifungal activity against Candida krusei after 24 to 72 hrs by broth microdilution method; format: functional; summary of the method: as §4
Candida dubliniensis = assay: Antifungal activity against Candida dubliniensis after 24 to 72 hrs by broth microdilution method; format: functional; summary of the method: as §4
[37] = test system: Meyerozyma guilliermondii; assay: Antifungal activity against Candida guilliermondii after 24 to 72 hrs by broth microdilution method; format: functional; summary of the method: as §4
Clavispora lusitaniae = assay: Antifungal activity against Candida lusitaniae after 24 to 72 hrs by broth microdilution method; format: functional; summary of the method: as §4

CCCCCc1cccc[n+]1CCCCCCCCCCCC[n+]1ccccc1CCCCC.[Cl-].[Cl-]
MFC [1]: 2.96 µg/mL
MFC (Exophiala spinifera [2]): 0.74 µg/mL
MFC (Rhizopus arrhizus [3]): 5.9 µg/mL
MFC (Aspergillus terreus [4]): 1.48 µg/mL
MFC (Lomentospora prolificans [5]): 5.9 µg/mL
MIC (Exophiala spinifera [6]): 0.37 µg/mL
MIC (Fusarium solani): 23.7 µg/mL
MIC [7]: > 47.3 µg/mL
MIC (Rhizopus arrhizus [8]): 2.96 µg/mL
MFC (Candida parapsilosis [9]): 1.48 µg/mL
MIC (Aspergillus fumigatus [10]): > 47.3 µg/mL
MIC (Aspergillus flavus [11]): > 47.3 µg/mL
MIC (Aspergillus flavus [12]): > 47.3 µg/mL
MIC (Aspergillus terreus [13]): 0.74 µg/mL
MIC (Lomentospora prolificans [14]): 1.48 µg/mL
MIC (Scedosporium apiospermum): 1.48 µg/mL
MIC [15]: 47.3 µg/mL
MIC (Lichtheimia corymbifera): > 47.3 µg/mL
MIC (Aspergillus fumigatus [16]): > 47.3 µg/mL
MIC [17]: 1.48 µg/mL
MIC (Cryptococcus neoformans [18]): 47.3 µg/mL
MIC (Cryptococcus neoformans [19]): 5.9 µg/mL
MIC (Candida tropicalis [20]): 0.74 µg/mL
MIC (Nakaseomyces glabratus [21]): 0.37 µg/mL
MIC (Candida parapsilosis [22]): 47.3 µg/mL
MIC (Pichia kudriavzevii [23]): 23.7 µg/mL
MIC (Pichia kudriavzevii [24]): 23.7 µg/mL
MIC (Candida parapsilosis [25]): 0.74 µg/mL
MIC (Pichia kudriavzevii [26]): 23.7 µg/mL
MIC (Candida albicans [27]): 1.48 µg/mL
MIC (Candida albicans [28]): 1.48 µg/mL
MIC [29]: 0.74 µg/mL

C[C@@H]1[C@H](O)[C@@H](C)/C=C/C=C/C=C/C=C/C=C/C=C/C=C/[C@H](O[C@@H]2O[C@H](C)[C@@H](O)[C@H](N)[C@@H]2O)C[C@@H]2O[C@](O)(C[C@@H](O)C[C@@H](O)[C@H](O)CC[C@@H](O)C[C@@H](O)CC(=O)O[C@H]1C)C[C@H](O)[C@H]2C(=O)O [AMPHOTERICIN B]
MIC (Cryptococcus neoformans [30]): 0.19 µg/mL (≈ 0.206 µM)
MIC50 (Cryptococcus neoformans [30]): 0.25 µg/mL (≈ 0.271 µM)
MIC90 (Cryptococcus neoformans [30]): 0.5 µg/mL (≈ 0.541 µM)
MIC [31]: 0.19 µg/mL (≈ 0.206 µM)
MIC50 [31]: 0.25 µg/mL (≈ 0.271 µM)
MIC90 [31]: 0.25 µg/mL (≈ 0.271 µM)
MIC (Candida albicans [32]): 0.2 µg/mL (≈ 0.216 µM)
MIC50 (Candida albicans [32]): 0.25 µg/mL (≈ 0.271 µM)
MIC90 (Candida albicans [32]): 0.5 µg/mL (≈ 0.541 µM)
MIC (Candida tropicalis [33]): 0.22 µg/mL (≈ 0.238 µM)
MIC50 (Candida tropicalis [33]): 0.25 µg/mL (≈ 0.271 µM)
MIC90 (Candida tropicalis [33]): 0.5 µg/mL (≈ 0.541 µM)
MIC (Nakaseomyces glabratus [34]): 0.18 µg/mL (≈ 0.195 µM)
MIC50 (Nakaseomyces glabratus [34]): 0.125 µg/mL (≈ 0.135 µM)
MIC90 (Nakaseomyces glabratus [34]): 0.25 µg/mL (≈ 0.271 µM)
MIC (Candida parapsilosis [35]): 0.28 µg/mL (≈ 0.303 µM)
MIC50 (Candida parapsilosis [35]): 0.25 µg/mL (≈ 0.271 µM)
MIC90 (Candida parapsilosis [35]): 0.5 µg/mL (≈ 0.541 µM)
MIC (Pichia kudriavzevii [36]): 0.22 µg/mL (≈ 0.238 µM)
MIC50 (Pichia kudriavzevii [36]): 0.25 µg/mL (≈ 0.271 µM)
MIC90 (Pichia kudriavzevii [36]): 0.5 µg/mL (≈ 0.541 µM)
MIC (Candida dubliniensis): 0.1 µg/mL (≈ 0.108 µM)
MIC50 (Candida dubliniensis): 0.125 µg/mL (≈ 0.135 µM)
MIC90 (Candida dubliniensis): 0.125 µg/mL (≈ 0.135 µM)
MIC [37]: 0.15 µg/mL (≈ 0.162 µM)
MIC50 [37]: 0.125 µg/mL (≈ 0.135 µM)
MIC90 [37]: 0.25 µg/mL (≈ 0.271 µM)
MIC (Clavispora lusitaniae): 0.12 µg/mL (≈ 0.13 µM)
MIC50 (Clavispora lusitaniae): 0.125 µg/mL (≈ 0.135 µM)
MIC90 (Clavispora lusitaniae): 0.25 µg/mL (≈ 0.271 µM)
